# HSF-1 act = increases HSF-1 driven luciferase reporter signal. NIH3T3-HGL HSF-1 luciferase reporter, MG132, 8 h; 100% = twice DMSO control signal. activation, % at 9 µM. 300,000 compounds, 1.7% hits. AID 504408;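 active means mean replicate activation of at least 50% with a set share of replicates each reaching 50%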;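 further: 0% = median of the neutral control wells and 100% = twice that signal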
# Jurkat NFkB inh = inhibitors of the PMA/ionomycin-induced NF-kB reporter in Jurkat cells | AID 435003 | 330,000 compounds, 0.53% hits | inhibition, % at 4 µM | PMA/ionomycin-induced NF-kB luciferase reporter, luminescence; in the data active means inhibition above about 50%
# 697 NFkB inh = inhibitors of the PMA/ionomycin-induced NF-kB reporter in 697 B cells | 697 B-cell NF-kB luciferase reporter, 16 h | inhibition, % at 4 µM | 330,000 compounds, 0.33% hits; in the data active means inhibition above about 35%
# T cruzi repl = blocks replication of Trypanosoma cruzi; T. cruzi beta-gal in NIH3T3, luminescence, 90 h; inhibition, % (concentration not given with the values); 300,000 compounds, 1.4% hits;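 active means mean inhibition across valid replicates above about 55%, limit read from the data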;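 further: signal also drops with host cell toxicity which is not excluded here; 0% = plate median of DMSO wells and 100% = zero luminescence signal; higher percent means less beta-gal luminescence so fewer parasites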
#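 System: Mouse NIH/3T3 fibroblasts infected with β-gal-expressing T. cruzi Tulahuen C4 | Quantity: NIH/3T3 cells, 5,000 per well | Reagent: 5000 reporter trypomastigotes per well | Dosing: Compound pinned at 50 nL/well, DMSO | Schedule: 3 h host attachment, then at least 90 h co-culture | Detection: GalScreen luminescence, 60 min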
# HSF1 inhib = HSF1 inhibition; NIH3T3-HGL HSE-luciferase, MG132-induced, luminescence 8 h; stronger effect = lower value; activity change, negative = inhibition, % at 7.5 µM (by protocol); 300,000 compounds, 0.77% hits;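 active means more than half of replicate wells show activity change below -50%, luminescence cut by over half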;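 further: luciferase reports HSF-1 transcriptional activity via heat shock element; 0% = median of DMSO wells and -100% = zero luminescence signal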
# GPR7 antagonist = human neuropeptides B/W receptor 1 antagonism; P48145; GPR7-expressing cells, fluorescence antagonist assay; inhibition, % at 4.4 µM; 290,000 compounds, 1.1% hits; AID 1861; in the data active means inhibition above about 16%, passing the limit was not always enough;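 further: cells stimulated with the agonist NPW; 0% = agonist with vehicle and 100% = vehicle without agonist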
# Target sequence (P48145 whole entry, looked up): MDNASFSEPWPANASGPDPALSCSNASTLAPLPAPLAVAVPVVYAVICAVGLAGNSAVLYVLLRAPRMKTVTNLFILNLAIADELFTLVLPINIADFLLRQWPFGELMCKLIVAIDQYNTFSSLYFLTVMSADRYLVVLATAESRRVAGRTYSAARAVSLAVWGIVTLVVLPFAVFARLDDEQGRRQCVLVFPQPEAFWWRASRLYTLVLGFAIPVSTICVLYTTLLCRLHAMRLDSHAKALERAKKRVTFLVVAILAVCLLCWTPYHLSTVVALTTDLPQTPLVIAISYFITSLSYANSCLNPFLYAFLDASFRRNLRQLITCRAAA
# * marks the source's active call; other numbers are inactive results; . = not tested or not shown; ! = not active in a repeat. Only some compounds are listed: those with a hit (about 4.8% of all), similar ones and a draw of the others.
SMILES,HSF-1 act,Jurkat NFkB inh,697 NFkB inh,T cruzi repl,HSF1 inhib,GPR7 antagonist
CC(=O)N1CCN(S(=O)(=O)c2cccc(C(=O)Nc3ccc(F)c(F)c3)c2)CC1,-9,4,-12,39,5,-12
OCCCCNCc1ccc(OCc2ccc(Cl)cc2)cc1,17,-2,-5,57*,10,25
O=C(COc1ccc(Cl)cc1)NCCN1CCCC1,0,8,7,0,1,-12
O=C(Cc1ccccc1[N+](=O)[O-])NCc1ccc(Cl)cc1,26,-22,-29,-4,16,-2
CCN(CC)c1ccc(NC(=S)NC(=O)c2ccco2)cc1,180*,-77,-82,5,142,-10
CCOC(=O)c1sc2ncnc(N3CCN(CC)CC3)c2c1C,-8,-8,-10,77*,0,-5
COc1cc(SC)ccc1C(=O)Nc1ccccc1,43,-79,-59,6,17,7
Cc1ccc(-c2cnc3cc(C)nn3c2)cc1,57*,-143,-155,-13,17,-7
CCCN(CC#CC(O)(c1ccccc1)c1cccnc1)CCC (stereo not given),9,-15,-15,65*,2,0
COc1cc(CN(C)Cc2cccc3ccccc23)cc([N+](=O)[O-])c1O,-15,-6,2,-2,-2,-7
O=C(c1ccc(COc2ccc3c(c2)CCC3)o1)N1CCN(c2ccccc2)CC1,62*,13,-76,13,70,7
Cc1ccc(NC(=O)/C(C#N)=C/c2cccs2)c(C)c1,53*,-30,-60,-10,28,6
COc1ccc(CCN2CCCC(CN(C)C(=O)c3cc(C)oc3C)C2)cc1 (stereo not given),24,-78,-50,63*,16,-10
COc1ccc(NC(=O)c2ccc(Br)c(S(=O)(=O)N3CCOCC3)c2)cc1,-37,5,-8,8,-23,-8
CCOc1ccccc1NC(=O)CN1CCCCCC1,-2,2,-27,2,-4,2
Cc1ccc(NC(=O)c2cc(-n3cnnc3)ccc2Cl)cc1,1,19,-2,-3,-10,-11
COc1ccc(C2CC(c3ccc4ccccc4c3OC(C)=O)=NN2C(C)=O)cc1 (stereo not given),94*,-87,-109,1,56,-10
COc1cc(-c2cn(S(=O)(=O)c3cccc4nsnc34)nc2N)cc(OC)c1OC,59*,-8,16,43,19,3
CCOC(=O)C(=Cc1ccc(Br)cc1)C(=O)OCC,148*,.,.,14,113,35
O=C(N/N=C\c1c(O)ccc2ccccc12)c1ccc(O)cc1,42,6,-8,20,31,-11
CCOC(=O)CSc1ccc2ccccc2n1,13,5,5,-17,5,-3
O=C(/C=C/c1ccccc1)NC(NC(=S)Nc1ccc(Cl)cc1Cl)C(Cl)(Cl)Cl (stereo not given),-4,1,9,78*,-2,-6
COc1ccccc1-n1c(-c2ccccc2)c[n+]2c1CCc1ccccc1-2,11,33,4,76*!,-2,28*
CCOc1ccc(NC(=O)CCC(=O)c2ccc(F)cc2)cc1,15,-5,4,1,0,-10
O=C(O)Cc1ccc(C(=O)c2ccc(Cl)cc2)s1,-10,-2,16,5,-1,-8
SMILES,HSF-1 act,Jurkat NFkB inh,697 NFkB inh,T cruzi repl,HSF1 inhib,GPR7 antagonist
COc1cccc(SCC2CSc3nc4ccccc4c(=O)n32)c1 (stereo not given),6,10,9,-1,5,12
COC(=O)c1cccc(NC(=O)Nc2ccc(Cl)c(Cl)c2)c1,-1,-13,-14,55*,-4,24
O=C(Nc1cccnc1)c1ccc([N+](=O)[O-])o1,19,10,13,19,10,26
CCOc1ccccc1NC(=O)NCc1ccc2c(c1)OCO2,4,-5,12,-3,-1,-17
CC(=O)Nc1cc(C(=O)N(C)Cc2ccco2)ccc1Sc1ccc(C)cc1,-85,9,7,-17,-81*,-1
O=C(NCCN1CCOCC1)c1cc2ccccc2o1,61*,-5,14,-9,25,-3
COc1ccc(/C=C/C(=O)NCCCc2ccccc2)cc1,62*,0,19,2,25,0
O=S(=O)([O-])C(c1ccccc1)[n+]1ccccc1 (stereo not given),-4,-1,23,-9,0,.
CCCCCCOC(=O)/C=C/c1c(C)[nH]c(=O)[nH]c1=O,-2,0,-20,41,-6,-4
O=C(Nc1ccc(Cl)c(Cl)c1)c1ccc(Cn2cc(Cl)cn2)cc1,72*,.,.,50,40,6
Cc1nc2ccccc2c2nc3ccccc3n12,20,-23,-11,-3,-8,-7
CC(C(=O)N1CCc2ccccc21)N1CCN(Cc2ccccc2)CC1 (stereo not given),19,6,21,56*,0,11
C#CC[N+]1(CC#Cc2ccccc2)CCOCC1,-31,-10,-2,-5,-12,-4
CCOc1ccc(CN(C)C(C)C(=O)NCCc2ccc(F)cc2)cc1 (stereo not given),44,-15,-6,15,17,7
COC(=O)c1sccc1NC(=O)Nc1ccc(Cl)c(Cl)c1,66*,0,-70,-12,47,2
O=C1OC(N2C(=O)CC[C@H]2C(=O)Nc2ccc(Br)cc2F)c2ccccc21 (stereo not given in full),25,4,21,-1,3,-4
O=C(Nc1ccccn1)c1cc2ccccc2o1,-21,-8,-95,5,-19,-11
COc1ccc2c(CC(=O)Nc3nccs3)coc2c1,72*,-15,-24,-27,19,12
O=C(NCC1CCCO1)c1ccc(Br)s1 (stereo not given),7,-2,2,-1,2,-3
COc1ccccc1C(=O)C1CCCN(Cc2cn[nH]c2C2CCCCC2)C1 (stereo not given),-23,-4,-16,62*,-1,-16
COc1ccc(-c2cc(-c3ccc(Cl)cc3)n[nH]2)c(O)c1,94*,-145,-205,24,62,-15
